A word on the MIC: it is the smallest concentration in the dilution series that meets the test's criterion for growth inhibition. Higher therefore signals a need for much substance.

Here are results for 1 compound from ChEMBL document CHEMBL2086245, “Micelles catalyzed chemo- and regio-selective one pot and one step synthesis of 2,3,5,6-tetrakis(alkyl and arylsulfanyl)-1,4-benzoquinones and 2,5-diaminosubstituted-1,4-benzoquinones "In-Water" and their biological evaluation as antibacterial and antifungal agents” (Eur J Med Chem, 2012).

In brackets after ≈: the same amount, converted by molar mass. A value given as a limit tells only on which side of the number the result lay.

The subject of data set [1] is Cryptococcus neoformans. The experiment in a line: Antifungal activity against Cryptococcus neoformans after 72 hrs by broth microdilution method. Type of data set: functional. Summed up: (§1)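 NCCLS broth microdilution in MOPS-buffered RPMI 1640, 96-well plates. Inoculum 1-5 × 10^3 cells/mL, moist chamber, 35 °C. Absorbance at 492 nm read at 48 h (C. albicans, C. parapsilosis), 72 h (C. neoformans, S. schenckii, A. fumigatus) or 96 h (T. mentagrophytes). MIC defined as 90% growth inhibition versus growth control.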
For orientation: In broth dilution the organism is exposed to a series of concentrations in liquid medium.

Data set [2] deals with Sporothrix schenckii. In words: Antifungal activity against Sporothrix schenckii after 72 hrs by broth microdilution method. Type of data set: functional. Summed up: as §1
For data set [3], the system named is Trichophyton mentagrophytes. In words: Antifungal activity against Trichophyton mentagrophytes after 96 hrs by broth microdilution method. The class given is functional. Summed up: as §1
Data set [4] deals with Aspergillus fumigatus. In words: Antifungal activity against Aspergillus fumigatus after 72 hrs by broth microdilution method. The class given is functional. Summed up: as §1
For data set [5], the system named is Candida parapsilosis. The experiment in a line: Antifungal activity against Candida parapsilosis ATCC 22019 after 48 hrs by broth microdilution method. The class given is functional. Conditions: Lodderomyces parapsilosis, ATCC 22019, 48 h. Summed up: as §1
In data set [6] the test system is L929. In words: Cytotoxicity against mouse L929 cells assessed as morphological changes at 0.39 to 1.56 ug/ml using Giemsa staining by phase contrast microscopy analysis. The class given is cell-based. Summed up: (§2)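 L929 fibroblasts in serum-free RPMI exposed to compound for 24 h. Wells fixed, Giemsa-stained 30 min at 37 °C, washed with PBS, air-dried. Morphology inspected by phase contrast microscopy against untreated control wells.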

For data set [7], the system named is L929. The experiment in a line: Cytotoxicity against mouse L929 cells assessed as morphological changes at 6.25 to 50 ug/ml using Giemsa staining by phase contrast microscopy analysis. The class given is cell-based. Summed up: as §2
A short description of data set [8]: Cytotoxicity against mouse L929 cells assessed as cell viability at 6.25 to 50 ug/ml after 24 hrs by MTT assay. The class given is cell-based. Conditions: read-out: Activity. Background: Tetrazolium dyes change colour on reduction, which living cells bring about.
Data set [9] concerns Escherichia coli. In words: Antibacterial activity against Escherichia coli ATCC 9637 after 24 hrs by broth microdilution method. The class given is functional. Conditions: ATCC 9637, 24 h. Summed up: (§3)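 NCCLS broth microdilution in Mueller-Hinton broth, 96-well plates. Initial inoculum 1-5 × 10^3 cells/mL. Incubated in a moist chamber at 35 °C for 24 h, then absorbance read at 492 nm. MIC taken as the concentration giving 90% growth inhibition relative to the growth control.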

Data set [10] concerns Pseudomonas aeruginosa. In words: Antibacterial activity against Pseudomonas aeruginosa ATCC BAA-427 after 24 hrs by broth microdilution method. Type of data set: functional. The following applies: ATCC BAA-427, 24 h. Summed up: as §3
Data set [11] concerns Staphylococcus aureus. The experiment in a line: Antibacterial activity against Staphylococcus aureus ATCC 25923 after 24 hrs by broth microdilution method. The class given is functional. The following applies: ATCC 25923, 24 h. Summed up: as §3
For data set [12], the system named is Klebsiella pneumoniae. In words: Antibacterial activity against Klebsiella pneumoniae ATCC 27736 after 24 hrs by broth microdilution method. Type of data set: functional. Conditions: ATCC 27736, 24 h. Summed up: as §3
For data set [13], the system named is Candida albicans. The experiment in a line: Antifungal activity against Candida albicans after 48 hrs by broth microdilution method. The class given is functional. Summed up: as §1

As for `CN1CCN(C2=C(Cl)C(=O)C(N3CCN(C)CC3)=C(Cl)C2=O)CC1`, the MIC was 1.56 µg/mL (≈ 4.18 µM) in data set [1]; 1.56 µg/mL (≈ 4.18 µM) in [2]; 0.78 µg/mL (≈ 2.09 µM) in [3]; 12.5 µg/mL (≈ 33.5 µM) in [4]; 6.25 µg/mL (≈ 16.7 µM) in [5]; 6.25 µg/mL (≈ 16.7 µM) in data set [9]. For the same compound, the MIC is above 50 µg/mL in data set [10], 6.25 µg/mL (≈ 16.7 µM) in data set [11], 6.25 µg/mL (≈ 16.7 µM) in data set [12] and 6.25 µg/mL (≈ 16.7 µM) in data set [13]. Besides, the Activity result in data set [6] was “Non-toxic”; in data set [7], “Toxic”. Besides, the viability at 24 h in [8] is above 90%.
